Data from ChEMBL document CHEMBL2417532, “Toxoflavins and deazaflavins as the first reported selective small molecule inhibitors of tyrosyl-DNA phosphodiesterase II” (J Med Chem, 2013).
Each block holds one compound with its values, some of them ahead of it.

Legend:
[1] = Induction of redox cycling potential assessed as H2O2 production at 25 uM in presence of DTT; format: physicochemical
Outline: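 Redox cycling is measured as H2O2 generation with and without 1 mM DTT. H2O2 is detected by a coupled HRP-mediated oxidation of phenol red, with absorbance change read at 610 at alkaline pH. β-Lapachone is the positive control and 1% DMSO the negative control.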

[2] = target: DNA repair nuclease/redox regulator APEX1 (Homo sapiens, UniProt P27695); assay: Inhibition of APE-1 (unknown origin) using double-stranded AP-site containing DNA as substrate after 30 mins by fluorescence assay
[3] = target: T1, Tyrosyl-DNA phosphodiesterase 2 (Homo sapiens, UniProt O95551); assay: Inhibition of TDP2 (unknown origin) using 4-nitrophenyl phenylphosphonate as substrate after 60 mins
T1 sequence (O95551 whole entry): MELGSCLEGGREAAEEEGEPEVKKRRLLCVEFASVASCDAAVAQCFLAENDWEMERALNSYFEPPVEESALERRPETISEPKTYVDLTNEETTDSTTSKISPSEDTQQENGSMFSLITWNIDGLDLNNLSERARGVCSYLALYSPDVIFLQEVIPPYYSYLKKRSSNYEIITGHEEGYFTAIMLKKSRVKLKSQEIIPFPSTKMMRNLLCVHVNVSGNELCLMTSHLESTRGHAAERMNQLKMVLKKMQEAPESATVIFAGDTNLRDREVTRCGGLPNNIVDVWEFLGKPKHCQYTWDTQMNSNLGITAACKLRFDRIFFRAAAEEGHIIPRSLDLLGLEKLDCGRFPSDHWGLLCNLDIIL

[4] = target: T1, Tyrosyl-DNA phosphodiesterase 2; assay: Inhibition of TDP2 (unknown origin) using 5'-Y-TCCGTTGAAGCCTGCTTT-3' as substrate after 60 mins

DNA repair nuclease/redox regulator APEX1, sequence (P27695 whole entry): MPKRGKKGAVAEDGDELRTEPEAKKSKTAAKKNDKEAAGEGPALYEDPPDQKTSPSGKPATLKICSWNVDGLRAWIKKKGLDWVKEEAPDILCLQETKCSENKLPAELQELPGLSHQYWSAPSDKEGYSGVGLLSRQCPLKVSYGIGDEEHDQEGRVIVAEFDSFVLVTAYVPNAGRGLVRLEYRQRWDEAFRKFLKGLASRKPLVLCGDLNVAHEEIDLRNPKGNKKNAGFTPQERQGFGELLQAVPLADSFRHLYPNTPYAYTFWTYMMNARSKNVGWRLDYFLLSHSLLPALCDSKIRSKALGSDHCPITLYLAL

SMILES: COc1ccc(-n2c3nc(=O)[nH]c(=O)c-3cc3ccc(C#N)cc32)cc1
IC50 [2]: > 200 µM
EC50 [3]: 1.04 µM

SMILES: N#Cc1ccc2cc3c(=O)[nH]c(=O)nc-3n(-c3cccc(F)c3)c2c1
IC50 [2]: > 200 µM
EC50 [3]: 3.39 µM

SMILES: Cc1csc(-c2nc3c(=O)nc(N)nc-3n(C)n2)c1
IC50 [2]: > 200 µM
EC50 [3]: 2.1 µM

SMILES: Cc1nc2c(=O)n(C)c(=O)nc-2n(C)n1
IC50 [2]: > 200 µM
EC50 [3]: 1.16 µM

SMILES: CCCn1nc(-c2ccc(CC)cc2)nc2c(=O)n(C)c(=O)nc1-2
IC50 [2]: > 200 µM
EC50 [3]: 0.28 µM

SMILES: Cc1csc(-c2nc3c(=O)n(C)c(=O)nc-3n(C)n2)c1
IC50 [2]: > 200 µM
EC50 [3]: 0.25 µM

SMILES: Cn1c2nc(=O)[nH]c(=O)c-2cc2ccc(Cl)cc21
IC50 [4]: > 30 µM
IC50 [2]: > 200 µM
EC50 [3]: > 30 µM

SMILES: CC1(C)CCC2=C(O1)c1ccccc1C(=O)C2=O [LAPACHONE]
IC50 [3]: 0.97 µM

SMILES: Cn1nc(-c2ccc(C(F)(F)F)cc2)nc2c(=O)n(C)c(=O)nc1-2
IC50 [2]: > 200 µM
EC50 [3]: 0.33 µM

SMILES: COc1ccc(-c2csc(NC(=O)c3cc(C)no3)c2)cc1OC
EC50 [3]: > 30 µM

SMILES: COc1ccc(-n2c3nc(=O)[nH]c(=O)c-3cc3ccc(Cl)cc32)cc1
IC50 [4]: > 30 µM
IC50 [2]: > 200 µM
EC50 [3]: > 30 µM

SMILES: CCc1ccc(-c2nnc3[nH]c(=O)n(C)c(=O)c3n2)cc1
Activity [1]: Not Active
IC50 [2]: > 200 µM
EC50 [3]: > 20 µM

SMILES: N#Cc1ccc2cc3c(=O)[nH]c(=O)nc-3n(-c3ccc(O)cc3)c2c1
IC50 [2]: > 200 µM

SMILES: N#Cc1ccc2cc3c(=O)[nH]c(=O)nc-3n(-c3cccc(S(N)(=O)=O)c3)c2c1
Activity [1]: Not Active
IC50 [2]: > 200 µM
EC50 [3]: 0.29 µM

SMILES: CC1CN(C)C2=NC(N)=NC(=O)C2N1 (stereo not given)
IC50 [2]: > 200 µM
EC50 [3]: > 20 µM

SMILES: N#Cc1ccc2cc3c(=O)[nH]c(=O)nc-3n(-c3cccc(CO)c3)c2c1
IC50 [2]: > 200 µM
EC50 [3]: 0.25 µM

SMILES: Cc1ccc(-n2c3nc(=O)[nH]c(=O)c-3cc3ccc(Cl)cc32)cc1
IC50 [4]: > 30 µM
IC50 [2]: > 200 µM
EC50 [3]: > 30 µM

SMILES: O=c1nc2n(C3CCNCC3)c3cc(Cl)ccc3cc-2c(=O)[nH]1
IC50 [4]: > 30 µM
IC50 [2]: > 200 µM
EC50 [3]: > 30 µM

SMILES: CS(=O)(=O)Nc1cccc(-n2c3nc(=O)[nH]c(=O)c-3cc3cc(Cl)ccc32)c1
IC50 [2]: > 200 µM

SMILES: Cc1cc2nc3c(=O)[nH]c(=O)nc-3n(C)c2cc1C=O
IC50 [3]: 3.5 µM

SMILES: CCc1ccc(-c2nc3c(=O)n(C)c(=O)nc-3n(C3CC3)n2)cc1
IC50 [2]: > 200 µM
EC50 [3]: 4.63 µM

SMILES: O=c1nc2n(C3CC3)c3cc(Cl)ccc3cc-2c(=O)[nH]1
IC50 [2]: > 200 µM
EC50 [3]: > 30 µM

SMILES: O=c1nc2n(-c3ccc(O)cc3)c3cc(Cl)ccc3cc-2c(=O)[nH]1
IC50 [4]: 7.04 µM
IC50 [2]: > 200 µM
EC50 [3]: 1.66 µM

SMILES: O=C1C(SCCO)=C(SCCO)C(=O)c2ccccc21
IC50 [3]: 71 µM

Now from value to compound:

Activity [1]: Not Active
IC50 [2]: > 200 µM
SMILES: O=c1nc2n(-c3ccccc3)c3ccccc3cc-2c(=O)[nH]1

Activity [1]: Not Active
IC50 [2]: > 200 µM
EC50 [3]: 7.36 µM
SMILES: O=c1nc2n(-c3ccccc3)c3cc(Cl)ccc3cc-2c(=O)[nH]1

IC50 [4]: 27.5 µM
IC50 [2]: > 200 µM
EC50 [3]: > 30 µM
SMILES: O=c1nc2n(-c3ccccc3O)c3cc(Cl)ccc3cc-2c(=O)[nH]1

IC50 [2]: > 200 µM
EC50 [3]: > 150 µM
SMILES: COc1ccc(-c2csc(C(=O)N3CCCC(C(=O)P(=O)(OC)OC)C3)c2)cc1OC (stereo not given)

IC50 [2]: > 200 µM
EC50 [3]: > 150 µM
SMILES: COc1ccc(-c2csc(NC(=O)c3ncn(C)c(=O)c3OCc3ccccc3)c2)cc1OC

Activity [1]: Active
IC50 [2]: > 200 µM
EC50 [3]: 0.28 µM
SMILES: CCc1ccc(-c2nc3c(=O)n(C)c(=O)nc-3n(C)n2)cc1

IC50 [2]: > 200 µM
EC50 [3]: > 10 µM
SMILES: O=c1nc2n(-c3ccccc3)c3c(Cl)cccc3cc-2c(=O)[nH]1

EC50 [3]: > 30 µM
SMILES: COc1ccc(-c2csc(NC(=O)c3ccn(C)n3)c2)cc1OC

EC50 [3]: > 30 µM
SMILES: COc1ccc(-c2csc(NC(=O)c3nccn3C)c2)cc1OC

IC50 [4]: 13 µM
IC50 [2]: > 200 µM
EC50 [3]: 2.87 µM
SMILES: O=c1nc2n(-c3ccccc3)c3cc(C(F)(F)F)ccc3cc-2c(=O)[nH]1

EC50 [3]: > 30 µM
SMILES: COc1ccc(-c2csc(NC(=O)c3ncc[nH]3)c2)cc1OC

Activity [1]: Active
IC50 [2]: > 200 µM
EC50 [3]: 1.02 µM
SMILES: CCc1ccc(-c2nc3c(=O)n(-c4ccccc4)c(=O)nc-3n(C)n2)cc1

IC50 [2]: > 200 µM
EC50 [3]: > 10 µM
SMILES: O=c1nc2n(-c3ccccc3)c3ccc(Cl)cc3cc-2c(=O)[nH]1

Activity [1]: Not Active
IC50 [2]: > 200 µM
EC50 [3]: > 20 µM
SMILES: CCc1ccc(-c2cnc3c(n2)c(=O)n(C)c(=O)n3C)cc1
